Experimental data pooled from the literature.

O[C@@H](CN[C@@H](COCC1CC1)Cc1ccccc1)c1cc(Cl)cc2c1-c1ccc(Cl)cc1C2 — IC50 (Plasmodium falciparum; parasite growth, SYBR Green; W2; 48 h, drug-resistant strain, blood stage): 5.4 nM
CC(C)C[C@@H]1NC(=O)[C@H](CC(N)=O)NC(=O)[C@H](CCCNC(=N)N)NC(=O)[C@H]([C@@H](C)O)NC(=O)[C@@H]2CSSC[C@@H]3NC(=O)[C@H]([C@@H](C)O)NC(=O)CNC(=O)CNC(=O)[C@H](C(C)C)NC(=O)[C@@H]4CSSC[C@H](NC(=O)[C@H](CCCCN)NC(=O)[C@H](CSSC[C@H](NC(=O)[C@H](C(C)C)NC(=O)[C@@H]5CCCN5C(=O)[C@H](CC(C)C)NC1=O)C(=O)NCC(=O)N[C@@H](CCC(=O)O)C(=O)N[C@@H]([C@@H](C)O)C(=O)N4)NC(=O)CNC(=O)[C@@H]1CCCN1C(=O)[C@H]([C@@H](C)O)NC(=O)[C@H](CC(N)=O)NC3=O)C(=O)N[C@@H](CO)C(=O)N[C@@H](Cc1c[nH]c3ccccc13)C(=O)N1CCC[C@H]1C(=O)N[C@@H](C(C)C)C(=O)N2 — IC50 (Sf9; cell growth or viability, MTT; 24 h): 1800 nM
OC(c1cc(C(F)(F)F)nc2c(C(F)(F)F)cccc12)C1CCCCN1 (centres unmarked) — IC50 (Plasmodium falciparum; parasite growth, SYBR Green; W2; 48 h, drug-resistant strain, blood stage): 20.7 nM
C[N+]1=C2C=C(NCCc3ccc(O)cc3)C(=O)c3[nH]cc(c32)CC1 — IC50 (Plasmodium falciparum; parasite growth, SYBR Green; 3D7; blood stage): 18.8 nM
N.N.[Cl][Pt][Cl] — IC50 (NCI-H460; cell growth or viability, MTT): 7550 nM
Cc1c2ccncc2c(C)c2c1[nH]c1ccccc12 — GI50 (NCI-H460; cell growth or viability, SRB; 72 h): 4100 nM
CCCCCNCC(O)c1cc(Cl)cc2c1-c1ccc(Cl)cc1C2 (racemic) — IC50 (Plasmodium falciparum; parasite growth, SYBR Green; W2; 48 h, drug-resistant strain, blood stage): 8.7 nM
Cn1cc2c3c1C(=O)C(NCCc1ccc(O)cc1)=CC3=[N+](C)CC2 — IC50 (Plasmodium falciparum; parasite growth, SYBR Green; 3D7; blood stage): 43.7 nM
CC(C)C[C@@H]1NC(=O)[C@H](CC(N)=O)NC(=O)[C@H](CCCNC(=N)N)NC(=O)[C@H]([C@@H](C)O)NC(=O)[C@@H]2CSSC[C@@H]3NC(=O)[C@H]([C@@H](C)O)NC(=O)CNC(=O)CNC(=O)[C@H](C(C)C)NC(=O)[C@@H]4CSSC[C@H](NC(=O)[C@H]([C@@H](C)O)NC(=O)[C@H](CSSC[C@H](NC(=O)[C@H](C(C)C)NC(=O)[C@@H]5CCCN5C(=O)[C@H](CC(C)C)NC1=O)C(=O)NCC(=O)N[C@@H](CCC(=O)O)C(=O)N[C@@H]([C@@H](C)O)C(=O)N4)NC(=O)CNC(=O)[C@@H]1CCCN1C(=O)[C@H]([C@@H](C)O)NC(=O)[C@H](CC(N)=O)NC3=O)C(=O)N[C@@H](CO)C(=O)N[C@@H](Cc1c[nH]c3ccccc13)C(=O)N1CCC[C@H]1C(=O)N[C@@H](C(C)C)C(=O)N2 — IC50 (Sf9; cell growth or viability, MTT; 24 h): 1800 nM
Cn1cc2c3c1C(=O)C(N)=CC3=NCC2 — IC50 (Plasmodium falciparum; parasite growth, SYBR Green; 3D7; blood stage): 3300 nM
CC(C)C[C@@H]1NC(=O)CNC(=O)[C@H](CC(N)=O)NC(=O)[C@H](CCCNC(=N)N)NC(=O)[C@H]([C@@H](C)O)NC(=O)[C@@H]2CSSC[C@@H]3NC(=O)[C@H]([C@@H](C)O)NC(=O)CNC(=O)CNC(=O)[C@H](C(C)C)NC(=O)[C@@H]4CSSC[C@H](NC(=O)[C@H](CCCCN)NC(=O)[C@H](CSSC[C@H](NC(=O)[C@H](C(C)C)NC(=O)[C@@H]5CCCN5C1=O)C(=O)NCC(=O)N[C@@H](CCC(=O)O)C(=O)N[C@@H]([C@@H](C)O)C(=O)N4)NC(=O)CNC(=O)[C@@H]1CCCN1C(=O)[C@H]([C@@H](C)O)NC(=O)[C@H](CC(N)=O)NC3=O)C(=O)N[C@@H](CO)C(=O)N[C@@H](Cc1c[nH]c3ccccc13)C(=O)N1CCC[C@H]1C(=O)N[C@@H](C(C)C)C(=O)N2 — IC50 (Sf9; cell growth or viability, MTT; 24 h): 2600 nM
